# Measured values: ChEMBL document CHEMBL1152649, “Synthesis, cytotoxicity and human telomerase inhibition activities of a series of 1,2-heteroannelated anthraquinones and anthra[1,2-d]imidazole-6,11-dione homologues” (2009)
# Assays:
# [1] = test system: HT-29; experiment: Growth inhibition of human HT-29 cells; type: functional; settings: read-out: LC50 (the source's name)
# Outline: (§1)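 NCI 60 cancer cell line screen run per the Developmental Therapeutics Program protocol. Dose–response curves were plotted against log10 drug concentration for each cell line within its subpanel, and mean graph midpoint values were calculated.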
# [2] = test system: SW-620; experiment: Growth inhibition of human SW620 cells; type: functional
# Outline: (§2)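 Assayed in the NCI 60 human cancer cell line panel under the Developmental Therapeutics Program protocol. For each line, dose–response curves were plotted against log10 drug concentration. In the one-dose screen at 10^-5 M, growth was given as percent of untreated control cells, and mean graph midpoint values were averaged.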
# [3] = test system: Malme-3M; experiment: Growth inhibition of human MALME-3M cells; type: functional; outline: as §1
# [4] = test system: MDA-MB-435; experiment: Growth inhibition of human MDA-MB-435 cells; type: functional; outline: as §1
# [5] = test system: SK-MEL-28; experiment: Growth inhibition of human SK-MEL-28 cells; type: functional; outline: as §2
# [6] = test system: UACC-62; experiment: Growth inhibition of human UACC62 cells; type: functional; outline: as §2
# [7] = test system: IGROV-1; experiment: Growth inhibition of human IGROV1 cells; type: functional; outline: as §1
# [8] = test system: OVCAR-3; experiment: Growth inhibition of human OVCAR-3 cells; type: functional; outline: as §1
# [9] = test system: OVCAR-4; experiment: Growth inhibition of human OVCAR4 cells; type: functional; outline: as §1
# [10] = test system: OVCAR-8; experiment: Growth inhibition of human OVCAR8 cells; type: functional; outline: as §1
# [11] = test system: ACHN; experiment: Growth inhibition of human ACHN cells; type: functional; outline: as §1
# [12] = test system: CAKI-1; experiment: Growth inhibition of human Caki1 cells; type: functional; outline: as §1
# [13] = test system: TK-10; experiment: Growth inhibition of human TK10 cells; type: functional; outline: as §2
# [14] = test system: HOP-92; experiment: Antiproliferative activity against human HOP92 cells assessed as cell growth at 10 uM; type: functional; settings: read-out: Activity
# Outline: (§3)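 NCI 60 cell line panel, single-dose screen (10^-5 M) run by the developmental therapeutics program protocol. Results are given as growth percent of treated cells relative to untreated control cells for each line.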
# [15] = test system: NCI-H23; experiment: Antiproliferative activity against human NCI-H23 cells assessed as cell growth at 10 uM; type: functional; settings: read-out: Activity; outline: as §3
# [16] = test system: NCI-H322M; experiment: Antiproliferative activity against human NCI-H322M cells assessed as cell growth at 10 uM; type: functional; settings: read-out: Activity; outline: as §3
# [17] = test system: NCI-H460; experiment: Antiproliferative activity against human NCI-H460 cells assessed as cell growth at 10 uM; type: functional; settings: read-out: Activity; outline: as §3
# [18] = test system: KM12; experiment: Antiproliferative activity against human KM12 cells assessed as cell growth at 10 uM; type: functional; settings: read-out: Activity; outline: as §3
# [19] = target: Telomerase reverse transcriptase (Homo sapiens) (UniProt O14746); experiment: Inhibition of TERT in human H1299 cells assessed as residual transcriptional activity at 100 uM after 24 hrs by SEAP reporter gene assay; values are per cent of control
# [20] = read-out: LC50 (the source's name)
# Sequence of Telomerase reverse transcriptase (Homo sapiens) (O14746 whole entry): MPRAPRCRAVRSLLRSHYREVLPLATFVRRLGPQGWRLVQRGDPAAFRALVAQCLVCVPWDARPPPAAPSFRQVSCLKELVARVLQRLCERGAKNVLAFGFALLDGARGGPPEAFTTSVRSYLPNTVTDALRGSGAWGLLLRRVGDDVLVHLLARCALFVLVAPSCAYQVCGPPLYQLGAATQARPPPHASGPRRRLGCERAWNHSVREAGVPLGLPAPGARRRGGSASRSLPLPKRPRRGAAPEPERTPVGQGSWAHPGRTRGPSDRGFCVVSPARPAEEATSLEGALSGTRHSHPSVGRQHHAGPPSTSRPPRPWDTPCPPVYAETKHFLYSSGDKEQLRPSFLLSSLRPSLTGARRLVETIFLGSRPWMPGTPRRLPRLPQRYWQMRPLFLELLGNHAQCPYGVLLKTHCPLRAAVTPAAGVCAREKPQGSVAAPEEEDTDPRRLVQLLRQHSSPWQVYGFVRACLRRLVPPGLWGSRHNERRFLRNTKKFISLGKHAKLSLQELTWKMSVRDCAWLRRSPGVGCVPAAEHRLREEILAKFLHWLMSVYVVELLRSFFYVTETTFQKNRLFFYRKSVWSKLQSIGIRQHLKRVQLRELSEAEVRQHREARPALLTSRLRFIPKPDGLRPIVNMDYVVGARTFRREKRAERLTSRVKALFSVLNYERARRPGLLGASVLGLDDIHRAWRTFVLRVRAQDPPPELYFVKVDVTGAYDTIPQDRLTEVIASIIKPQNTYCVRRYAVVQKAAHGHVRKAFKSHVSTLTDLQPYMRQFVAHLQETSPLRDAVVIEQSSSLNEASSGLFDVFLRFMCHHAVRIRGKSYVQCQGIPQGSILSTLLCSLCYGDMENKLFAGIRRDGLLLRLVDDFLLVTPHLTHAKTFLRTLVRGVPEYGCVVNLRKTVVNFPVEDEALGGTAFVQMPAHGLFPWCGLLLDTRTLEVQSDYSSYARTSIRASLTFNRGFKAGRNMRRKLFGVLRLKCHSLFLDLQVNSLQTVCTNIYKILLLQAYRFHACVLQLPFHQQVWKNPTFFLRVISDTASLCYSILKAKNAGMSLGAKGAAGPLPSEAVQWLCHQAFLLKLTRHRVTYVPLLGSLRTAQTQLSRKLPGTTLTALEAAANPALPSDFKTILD
smiles,measurement,setting,value
CCc1nc2ccc3c(c2[nH]1)C(=O)c1ccccc1C3=O,CC50,[1],> 100 µM
same,GI50,[2],19.8 µM
same,TGI,[2],> 100 µM
same,CC50,[2]; [20],> 100 µM
same,GI50,[3],8.55 µM
same,TGI,[3],> 100 µM
same,CC50,[3]; [20],> 100 µM
same,GI50,[4],30.3 µM
same,TGI,[4],> 100 µM
same,CC50,[4]; [20],> 100 µM
same,GI50,[5],> 100 µM
same,TGI,[5],> 100 µM
same,CC50,[5]; [20],> 100 µM
same,GI50,[6],8.09 µM
same,TGI,[6],> 100 µM
same,CC50,[6]; [20],> 100 µM
same,GI50,[7],1.54 µM
same,TGI,[7],14.8 µM
same,CC50,[7]; [20],> 100 µM
same,GI50,[8],16.5 µM
same,TGI,[8],> 100 µM
same,CC50,[8]; [20],> 100 µM
same,GI50,[9],25.7 µM
same,TGI,[9],> 100 µM
same,CC50,[9]; [20],> 100 µM
same,GI50,[10],23.2 µM
same,TGI,[10],> 100 µM
same,CC50,[10]; [20],> 100 µM
same,GI50,[11],3.29 µM
same,TGI,[11],> 100 µM
same,CC50,[11]; [20],> 100 µM
same,GI50,[12],1.17 µM
same,TGI,[12],> 100 µM
same,CC50,[12]; [20],> 100 µM
same,GI50,[13],12.1 µM
same,TGI,[13],> 100 µM
same,CC50,[13]; [20],> 100 µM
same,growth at 10 µM,[14],41.4%
same,growth at 10 µM,[15],71.4%
same,growth at 10 µM,[16],31.4%
same,growth at 10 µM,[17],59.8%
same,growth at 10 µM,[18],72.9%
same,residual activity,[19],25%
